In ChEMBL document CHEMBL1126060, “Spiropiperidines as high-affinity, selective sigma ligands” (J Med Chem, 1992):

The compounds below were run against D(2) dopamine receptor (Rattus norvegicus, UniProt P61169) (assay: In vitro for the binding affinity against dopamine receptor D2 by using [3H](-)-sulpiride as radioligand in rat striatum.).
D(2) dopamine receptor, sequence (P61169 whole entry): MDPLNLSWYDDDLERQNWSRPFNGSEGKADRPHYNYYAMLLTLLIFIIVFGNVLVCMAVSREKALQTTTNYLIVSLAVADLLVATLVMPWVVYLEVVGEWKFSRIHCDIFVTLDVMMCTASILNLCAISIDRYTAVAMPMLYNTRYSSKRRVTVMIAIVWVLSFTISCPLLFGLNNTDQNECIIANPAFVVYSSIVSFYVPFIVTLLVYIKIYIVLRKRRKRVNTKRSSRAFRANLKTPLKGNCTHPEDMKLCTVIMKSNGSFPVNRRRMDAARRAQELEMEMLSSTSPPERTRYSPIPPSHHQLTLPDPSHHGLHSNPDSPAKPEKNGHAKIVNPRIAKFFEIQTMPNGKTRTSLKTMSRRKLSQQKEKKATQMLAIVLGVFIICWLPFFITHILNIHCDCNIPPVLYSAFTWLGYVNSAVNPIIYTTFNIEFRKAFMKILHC
Format: tissue-based
How it was run: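 Displacement of [³H]-(-)-sulpiride from rat striatal homogenates. Values are reported as -log₁₀(IC₅₀), the mean of two to three independent determinations. Values without error limits are the mean of two independent experiments.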
c1ccc2c(c1)CCC21CCN(CC2CCCCC2)CC1 showed an IC50 of 6.61 µM.
c1ccc2c(c1)CCCC21CCN(CC2CCCCC2)CC1 showed an IC50 of 1.95 µM.
Work on CCCCCCN1CCC2(CCCc3ccccc32)CC1 yielded an IC50 of 2.04 µM.
COc1ccc(CN2CCC3(CCCc4ccccc43)CC2)cc1 showed an IC50 of 0.12 µM.
With Cc1ccc(CN2CCC3(CCCc4ccccc43)CC2)cc1 the IC50 was 0.174 µM.
CCCCN1CCC2(CCCCc3ccccc32)CC1 was tested, and the IC50 was 2.51 µM.
With c1ccc(CN2CCC3(CCCCc4ccccc43)CC2)cc1 the IC50 was 3.72 µM.
For CCCCCCN1CCC2(CCc3ccccc32)CC1, the IC50 was 5.5 µM.
COc1ccc(CN2CCC3(CCc4ccccc43)CC2)cc1 was tested, and the IC50 was 0.617 µM.
CCCCN1CCC2(CCc3ccccc32)CC1 showed an IC50 of 3.98 µM.
For CCCCN1CCC2(CCCc3ccccc32)CC1, the IC50 was 11 µM.
For CC(C)=CCN1CCC2(CCc3ccccc32)CC1, the IC50 was 17 µM.
c1ccc(CN2CCC3(CCc4ccccc43)CC2)cc1 showed an IC50 of 0.891 µM.
Compound CC(C)=CCN1CCC2(CCCc3ccccc32)CC1 has an IC50 of 5.5 µM.
